Here are results for 13 compounds from PubChem BioAssay.

Active and inactive are the calls of the source.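 Rule for the calls, unless noted: active = viability at or under a set limit in both replicates, limit being median viability minus 3 SD (cut at about 48% in these data, passing the limit was not always enough); inconclusive = at or under the limit in just one replicate; inactive = at or above the limit in both replicates.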

Test [1] in a line: reduced viability of SK-BR-3 breast cancer cells – cell-based, 24 h, human, pilot screen (AID 572;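 active = viability at or below 10% of carrier control in both of two separate runs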;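 note: compound exposure lasted between 18 and 24 h rather than exactly 24 h; 100% = carrier-treated control wells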). The conditions noted are these: SK-BR-3 viability, CellTiter-Glo luminescence, at 10 µM, stronger effect = lower value. Background: In ATP-based viability assays light output follows the ATP content of the culture.
A short description of test [2]: HUVEC growth inhibition – cell-based, human, primary screen (AID 575;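 active = viability at or below 30% in both replicate assays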;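 note: 100% = median of untreated cell wells with 0.1% DMSO on each plate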). The conditions noted are these: HUVEC proliferation, CellTiter-Glo luminescence, 72 h; at 10 µM; stronger effect = lower value. Summed up:
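System: primary human umbilical vein endothelial cells; Quantity: 1250 endothelial cells in each well; Buffer or medium: supplemented EBM, 2% fetal bovine serum; Doses: one dose, 10 µM final, 0.1% DMSO; Incubation: 72 h compound incubation; Technique: ATP-based CellTiter-Glo luminescent read; Evaluation: percent of median DMSO-control luminescence; Controls: vehicle and MePR control wells.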

Test [3] can be described thus: H69AR cell proliferation blockers – human, duplicate replicates, primary screen (AID 580).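 Note: 100% = mean luminescence of untreated wells and 0% = no signal.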 The conditions noted are these: H69AR lung tumor cells viability, ATP luminescence, 72 h; at 10 µM; stronger effect = lower value.
The nature of test [4]: MRP1 drug-resistance reversers in H69AR cells – cell-based, doxorubicin co-treatment, pilot screen (AID 601;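 active = viability loss from added drug above about 55%, and viability with drug at most 40%, in both replicates, limit read from the data, passing the limit was not always enough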). The conditions noted are these: CellTiter-Glo, 72 h, at 10 µM; for differential viability (reversal): stronger effect = higher value.
Test [5] can be described thus: yeast transport mutant growth inhibition pilot in 384-well plates, post-Golgi transport modulator project (AID 636; in the data active = inhibition above about 31%). The conditions noted are these: absorbance 615 nm, about 18 h, stronger effect = higher value.
Test [6] can be described thus: growth suppression of yeast trafficking mutant, preliminary HTS, modulators of trafficking downstream of Golgi apparatus project, 1536-format plate, OD 615 nm (AID 637; in the data active = inhibition above about 30%). The conditions noted are these: yeast transport mutant growth, absorbance 615 nm, 18 h; stronger effect = higher value.
Setting [7] is: H69AR cells + 2 uM doxorubicin, measured here: viability with 2 uM doxorubicin, stronger effect = lower value.
Where [8] appears, read: H69AR cells, compound alone cytotoxicity.

Turning to `O=C(CSc1ccccc1C(=O)NCCCN1CCCC1=O)NCc1ccco1`, the viability in test [1] is 108% (inactive); in test [2] it was 102% (inactive); in test [3], 82.3% (inactive); in test [4] (setting [7]) it was 80%; in test [4] (setting [8]), 82.3%. Further, in test [4] (H69AR cells + 2 uM doxorubicin), the differential viability (reversal) was 2.32% (inactive). The inhibition in test [5] is -3.6% (inactive); in test [6], 6% (inactive).
`O=C1c2ccccc2NC2CCCCCN12` (centres undefined): the viability is 108% (inactive) in test [1]; 92.9% (inactive) in test [2]; 100% (inactive) in test [3]; 89.8% in test [4] (setting [7]); 100% in test [4] (setting [8]). Besides, the differential viability (reversal) in test [4] (H69AR cells + 2 uM doxorubicin) was 10.3% (inactive). The inhibition is -2.34% (inactive) in test [5] and 1.48% (inactive) in test [6].
For `CCOC(=O)c1nnc2ccnn2c1N`, the viability in test [1] is 74% (inactive); in test [2], 87.9% (inactive); in test [3], 109% (inactive); in test [4] (setting [7]), 107%; in test [4] (setting [8]) it was 109%. For the same compound, the differential viability (reversal) in test [4] (H69AR cells + 2 uM doxorubicin) is 1.61% (inactive). The inhibition was -4.79% (inactive) in test [5] and -2.91% (inactive) in test [6].
For `Cc1ccc2c(c1)N(CC(=O)Nc1ccc3c(c1)OCCO3)C(=O)CO2`, the viability is 104% (inactive) in test [1]; 103% (inactive) in test [2]; 105% (inactive) in test [3]; 94.3% in test [4] (setting [7]); 105% in test [4] (setting [8]). The differential viability (reversal) in test [4] (H69AR cells + 2 uM doxorubicin) was 10.7% (inactive). Further, the inhibition in test [5] is -5% (inactive); in test [6], -4.73% (inactive).
Take `Cc1noc(C)c1CSc1nnc2scc(-c3ccc(Cl)cc3)n12`: the viability in test [1] was 88% (inactive); in test [2], 113% (inactive); in test [3], 91.6% (inactive); in test [4] (setting [7]), 86.7%; in test [4] (setting [8]), 91.6%. In addition, the differential viability (reversal) in test [4] (H69AR cells + 2 uM doxorubicin) was 4.96% (inactive). Also, the inhibition in test [5] was -8.63% (inactive); in test [6] it was 1.13% (inactive).
As to `Cc1cc(C)c(NC(=O)CSc2nnc(-c3ccncc3)n2Cc2ccco2)c(C)c1`, the viability was 91% (inactive) in test [1]; 109% (inactive) in test [2]; 97.4% (inactive) in test [3]; 94.2% in test [4] (setting [7]); 97.4% in test [4] (setting [8]). Further, the differential viability (reversal) in test [4] (H69AR cells + 2 uM doxorubicin) is 3.25% (inactive). In addition, the figures for the inhibition in test [5] and in test [6] were -2.7% (inactive) and -4.73% (inactive), respectively.
Consider `CCC(c1c(C)n(C)n(-c2ccccc2)c1=O)c1c(C)n(C)n(-c2ccccc2)c1=O`, for which the viability in test [1] was 78% (inactive); in test [2], 103% (inactive); in test [3], 100% (inactive); in test [4] (setting [7]), 91.5%; in test [4] (setting [8]), 100%. Further, in test [4] (H69AR cells + 2 uM doxorubicin), the differential viability (reversal) is 8.48% (inactive). Further, the inhibition in test [5] is -5.21% (inactive); in test [6], 4.73% (inactive).
Take `CCOCCCNC(=O)C1CCC(CNS(=O)(=O)c2cccc3nsnc23)CC1` (centres undefined): the viability is 102% (inactive) in test [1]; 84.6% (inactive) in test [2]; 88.3% (inactive) in test [3]; 93.6% in test [4] (setting [7]); 88.3% in test [4] (setting [8]). Also, in test [4] (H69AR cells + 2 uM doxorubicin), the differential viability (reversal) is -5.31% (inactive). Moreover, the inhibition in test [5] is 0% (inactive); in test [6], -4.92% (inactive).
`Cc1cccc(N(C)C(=S)Oc2ccc3ccccc3c2)c1`: the viability in test [1] was 89% (inactive); in test [2], 109% (inactive); in test [3], 97.1% (inactive); in test [4] (setting [7]), 84.1%; in test [4] (setting [8]), 97.1%. Also, the differential viability (reversal) in test [4] (H69AR cells + 2 uM doxorubicin) was 13% (inactive). The inhibition in test [5] was 0.26% (inactive); in test [6], 1.83% (inactive).
As for `COCCNC(=S)c1ccc(OC)cc1`, the viability in test [1] is 118% (inactive); in test [2] it was 112% (inactive); in test [3], 86% (inactive); in test [4] (setting [7]) it was 77.1%; in test [4] (setting [8]) it was 86%. The differential viability (reversal) in test [4] (H69AR cells + 2 uM doxorubicin) is 8.94% (inactive). Besides, the inhibition was -8.27% (inactive) in test [5] and 5.27% (inactive) in test [6].
Turning to `C=CCN1C(=O)CS/C1=N/c1nccs1`, the viability in test [1] was 65% (inactive); in test [2], 96.5% (inactive); in test [3], 98.4% (inactive); in test [4] (setting [7]), 97%; in test [4] (setting [8]) it was 98.4%. Moreover, the differential viability (reversal) in test [4] (H69AR cells + 2 uM doxorubicin) was 1.4% (inactive). Besides, the figures for the inhibition in test [5] and in test [6] were -8.9% (inactive) and -1.13% (inactive), respectively.
For `O=S(=O)(c1cccc2c(S(=O)(=O)N3CCCC3)cccc12)N1CCCC1`, the viability in test [1] is 72% (inactive); in test [2], 107% (inactive); in test [3], 93.5% (inactive); in test [4] (setting [7]), 88.2%; in test [4] (setting [8]), 93.5%. Further, in test [4] (H69AR cells + 2 uM doxorubicin), the differential viability (reversal) was 5.26% (inactive). In addition, the inhibition in test [5] is -9.18% (inactive); in test [6] it was -0.55% (inactive).
With `O=C(COc1ccc(S(=O)(=O)NC2CCCCC2)cc1)NCc1ccccn1`, the viability in test [1] was 65% (inactive); in test [2], 102% (inactive); in test [3], 85.6% (inactive); in test [4] (setting [7]) it was 88.6%; in test [4] (setting [8]), 85.6%. For the same compound, the differential viability (reversal) in test [4] (H69AR cells + 2 uM doxorubicin) was -3% (inactive). The inhibition in test [5] is -7.26% (inactive); in test [6], 2.18% (inactive).

Broadly, the viability is a read-out of living cells in per cent, often relative to untreated cells. As a reminder, the inhibition is the change of the read-out against control, counted positive when it falls.
